Screens (PubChem BioAssay)
Many of the other results were omitted from the sample, so hits are more common in it than they were.
HSF1 inh: HSF1 inhibition | NIH3T3-HGL HSE-luciferase, MG132-induced, luminescence 8 h; stronger effect = lower value | activity change, negative = inhibition, % at 7.5 µM (by protocol) | hit rate 0.77% among 300,000 | AID 2098;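 active = more than half of replicate wells show activity change below -50%, luminescence cut by over half; inconclusive = some wells, but at most half, below -50%; inactive = no replicate well below -50%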;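 also: luciferase reports HSF-1 transcriptional activity via heat shock element; 0% = median of DMSO wells and -100% = zero luminescence signal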
L major viab: Leishmania major promastigote growth inhibition; Leishmania major promastigotes, resazurin fluorescence viability; inhibition, % at 10 µM; hit rate 9% among 200,000; AID 1063; in the data active = inhibition above about 50%;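 also: promastigotes grown with compound for 44 hours at 28 °C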
HSF-1 act: increases HSF-1 driven luciferase reporter signal; NIH3T3-HGL HSF-1 luciferase reporter, MG132, 8 h; 100% = twice DMSO control signal; activation, % at 9 µM; hit rate 1.7% among 300,000; AID 504408;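 active = mean replicate activation of at least 50% with a set share of replicates each reaching 50%; inconclusive = only one of those two conditions met; inactive = mean below 50% and too few replicates reaching it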;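 also: 0% = median of the neutral control wells and 100% = twice that signal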
T cruzi repl: blocks replication of Trypanosoma cruzi | inhibition, % (test concentration not listed) | hit rate 1.4% among 300,000 | T. cruzi beta-gal in NIH3T3, luminescence, 90 h;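 active = mean inhibition across valid replicates above about 55%, limit read from the data; inconclusive = mean below that limit but half or more replicates reach it; inactive = mean below it, under half of replicates reach it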;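 also: signal also drops with host cell toxicity which is not excluded here; 0% = plate median of DMSO wells and 100% = zero luminescence signal; higher percent means less beta-gal luminescence so fewer parasites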
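Material: NIH/3T3 host cells with β-galactosidase reporter T. cruzi; Input: 5,000 host fibroblasts per well; Medium: DMEM, 2% fetal bovine serum; Compound: 50 nL DMSO compound solution per well; Schedule: 3 h host attachment, then at least 90 h co-culture; Detection: luminescent β-galactosidase signal after 60 min lysis.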
Hsp70 act: Hsp70 transcriptional activation, primary screen; HeLa Hsp70 promoter luciferase reporter, luminescence; scaled: vehicle 0, proteasome-inhibitor control 100%; activation, % at 10 µM; hit rate 0.04% among 200,000;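 active = activation above the mean across all tested compounds plus 3 SD, cutoff set per campaign, cut at about 5.5% in these data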;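 also: 100% = MG132 at 30 µM as the positive control and 0% = DMSO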
An asterisk follows results filed as active; ? = inconclusive; / = not tested or not shown.

SMILES	HSF1 inh	L major viab	HSF-1 act	T cruzi repl	Hsp70 act
Cc1cc(C(=O)CN2C(=O)c3ccccc3S2(=O)=O)c(C)n1-c1ccccc1	-9	-10	-7	20	0
O=C(CSc1nc2c(c(=O)[nH]1)CCC2)Nc1ccc(F)cc1	25	/	68*	-10	/
Cc1ccc(-n2cnn(-c3ccc([N+](=O)[O-])cc3[N+](=O)[O-])c2=O)cc1	7	/	18	57*	/
COc1ccccc1NC(=O)C(=O)NCCC1CCCCN1S(=O)(=O)c1cccs1 (configuration not stated)	3	/	-5	19	/
O=C(CN1CCCCCCC1)N/N=C/c1ccc(F)cc1F	17	61*	21	-9	0
O=C(c1ccc([N+](=O)[O-])s1)N1CCN(c2ccccn2)CC1	7	/	24	34	/
CSc1cccc(NS(=O)(=O)c2cc(Br)cnc2N)c1	-61*	/	-70	-1	/
CN(C)CCCNC(=O)/C(=C\c1ccc(-c2ccc(Br)cc2)o1)NC(=O)c1ccccc1	-1	100*	2	27	0
COc1ccc(Cl)cc1S(=O)(=O)N1CCC(C(=O)NCCC2=CCCCC2)CC1	4	/	5	8	/
CN1CCN(c2ccccc2NC(=O)c2ccc([N+](=O)[O-])o2)CC1	10	/	20	32	/
COc1ccc(N2CCN(C(=O)CSc3ncccc3-c3nc4ccccc4[nH]3)CC2)cc1	-16	58*	-22	23	0
Cn1c2c(c(=O)n(C)c1=O)C(C(F)(F)F)(C(F)(F)F)N=C(c1ccc(Cl)cc1)N2	12	100*	8	24	0
CCOC(=O)C1(CCOc2ccccc2)CCN(Cc2cnc(C)s2)CC1	-4	79*	1	30	1
CCOc1ccccc1NC(=O)c1nc(S(=O)(=O)Cc2cccc(C)c2)ncc1Cl	?	/	-39	28	/
COc1ccc(-c2csc(Nc3ncccc3C)n2)cc1OC	1	31	16	15	0
CCCOc1cc(CC(=O)NCc2ccco2)ccc1OC	-3	2	-9	7	0
Clc1ccc(-c2cc(-c3nnc4n3CCCCC4)c3ccccc3n2)cc1	11	-3	-7	9	0
Cc1cc(NC(=O)CSc2nnc(-c3ccc(S(=O)(=O)N4CCCC4)cc3)n2C)no1	-1	-1	3	2	0
O=C(COc1ccc(Cl)cc1Cl)NCC(=O)N/N=C/c1c[nH]c2ccccc12	-10	70*	-7	6	0
CC1CN(CC(=O)Nc2ccc([N+](=O)[O-])cc2Br)CC(C)O1 (configuration not stated)	4	4	-6	5	0
COc1ccc(CN2CCN(CCCc3ccccc3)C(CCO)C2)c(O)c1 (configuration not stated)	-12	/	-28	-1	/
Cc1ccc(C(=O)CSc2nc3ccccc3c(=O)[nH]2)cc1	12	44	14	11	0
O=C(CC1CCCC1)Nc1ccc2c(c1)CCC2	21	3	25	-4	0
CSc1nc(NCC(C)C)c2c3c(sc2n1)CN(C)CC3	4	12	17	51	0
CC1C(c2ccccc2)N(C)C(c2ccccc2)CC1(O)c1ccc(F)cc1 (configuration not stated)	-5	49	-2	58*	0
SMILES	HSF1 inh	L major viab	HSF-1 act	T cruzi repl	Hsp70 act
COC(=O)c1ccc(CSc2nnc(-c3ccncc3)n2Cc2ccccc2)o1	-3	76*	-1	38	0
CCOC(=O)C1(CCOc2ccccc2)CCN(Cc2cccc(F)c2)CC1	2	/	1	14	/
Cc1ccc(-n2nc(C)c(C(=O)O)n2)c(C)c1	-4	-8	-4	3	0
Cc1cc(Nc2c(C)n(C)n(-c3ccccc3)c2=O)n2c(nc3ccccc32)c1C#N	3	-5	13	-13	0
O=C(O)c1ccc(CS(=O)(=O)c2c(Cl)cccc2Cl)o1	-3	/	-8	-10	/
CC(C)CCNC(=O)CN(C(=O)CCC(=O)Nc1nccs1)c1ccc2c(c1)OCCO2	-62*	/	-63	4	/
COc1cccc(-c2cc(C(=O)Nc3ccc(N(C)C(C)=O)cc3)c3cc(Br)ccc3n2)c1	14	/	41	61*	/
CN1CCN(C(c2ccc(C(F)(F)F)cc2)c2ccc3cccnc3c2O)CC1 (configuration not stated)	3	/	36	71*	/
CCCCn1c(SCC(=O)NCc2ccco2)nc2c(sc3ccccc32)c1=O	-65*	11	-73	30	0
CC1CCCCN1S(=O)(=O)c1ccc(C(=O)Nc2nnc(-c3ccccc3Cl)o2)cc1 (configuration not stated)	-8	99*	-7	36	0
Cc1ccc(NC(=O)CN(C)C(=O)C2CC(=O)N(Cc3ccccc3)C2)cc1 (configuration not stated)	-4	/	4	-7	/
